Results as given in ChEMBL document CHEMBL1137448, “Structure-activity studies on diphenylpyrazine derivatives: a novel class of prostacyclin receptor agonists” (Bioorg Med Chem, 2007).

How the values were obtained:
Plasma = test: Inhibition of ADP-induced platelet aggregation in human platelet rich plasma
[1] = Cmax in Sprague-Dawley rat at 10 mg/kg, po; assay type: ADME, organism-based; design: dose 10 mg/kg, route oral; conditions: in vivo
How it was run: (§1)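 Animals were acclimatized (rats >1 week, dogs and monkeys >3 weeks) at 21–25 °C and 45–65% humidity, and were not fasted. Dosing was iv or oral to groups of three. Venous blood was sampled predose and at 5, 15 and 30 min and 1–24 h into heparin. Plasma was spun at 3000 rpm for 15 min at 4 °C and analysed by LC-MS (APCI/ESI positive, SIM/SRM). Values are mean ± SD, n=3.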

[2] = Half life in Sprague-Dawley rat at 10 mg/kg, po; assay type: ADME, organism-based; design: dose 10 mg/kg, route oral; conditions: in vivo
How it was run: as §1

[3] = Oral bioavailability in Sprague-Dawley rat at 10 mg/kg; assay type: ADME, organism-based; conditions: in vivo
How it was run: as §1

[4] = Half life in Sprague-Dawley rat at 3 mg/kg, iv; assay type: ADME, organism-based; design: dose 3 mg/kg, route intravenous; conditions: in vivo
How it was run: as §1

[5] = AUC in cynomolgus monkey at 1 mg/kg, po; assay type: ADME, organism-based, Macaca fascicularis; design: dose 1 mg/kg, route oral; conditions: plasma
How it was run: as §1

[6] = AUC in Beagle dog at 3 mg/kg, po; assay type: ADME, organism-based, Canis lupus familiaris; design: dose 3 mg/kg, route oral; conditions: plasma
How it was run: (§2)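 Compound given iv or po to non-fasted groups of three animals (acclimatized ≥1 week rats, ≥3 weeks dogs; fed standard diets, 21–25 °C). Venous blood at predose, 5, 15, 30 min, 1, 2, 4, 6, 8, 10, 24 h into heparinized tubes; plasma by centrifugation (3000 rpm, 15 min, 4 °C); drug measured by LC-MS (APCI or ESI positive, SIM/SRM). Values mean ± SD, n = 3.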

[7] = Tmax in Sprague-Dawley rat at 10 mg/kg, po; assay type: ADME, organism-based; design: dose 10 mg/kg, route oral; conditions: in vivo
How it was run: as §1

[8] = Cmax in Beagle dog at 3 mg/kg, po; assay type: ADME, organism-based, Canis lupus familiaris; design: dose 3 mg/kg, route oral; conditions: in vivo
How it was run: as §1

[9] = Half life in Beagle dog at 3 mg/kg, po; assay type: ADME, organism-based, Canis lupus familiaris; design: dose 3 mg/kg, route oral; conditions: in vivo
How it was run: as §1

[10] = AUC in Sprague-Dawley rat at 10 mg/kg, po; assay type: ADME, organism-based; design: dose 10 mg/kg, route oral; conditions: plasma
How it was run: as §2

[11] = Tmax in Beagle dog at 3 mg/kg, po; assay type: ADME, organism-based, Canis lupus familiaris; design: dose 3 mg/kg, route oral; conditions: in vivo
How it was run: as §1

[12] = Tmax in cynomolgus monkey at 1 mg/kg, po; assay type: ADME, organism-based, Macaca fascicularis; design: dose 1 mg/kg, route oral; conditions: in vivo
How it was run: (§3)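 Compound given iv or orally to non-fasted animals, groups of three; dogs and monkeys acclimatised over 3 weeks at 21–25 °C, 45–65% humidity. Venous blood drawn into heparinised tubes before dosing and at 5, 15, 30 min and 1, 2, 4, 6, 8, 10, 24 h; plasma by centrifugation (3000 rpm, 15 min, 4 °C), drug quantified by HPLC-MS in SIM or SRM mode; mean ± SD, n = 3.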

[13] = Oral bioavailability in Beagle dog at 3 mg/kg; assay type: ADME, organism-based, Canis lupus familiaris; conditions: in vivo
How it was run: as §1

[14] = Half life in Beagle dog at 1 mg/kg, iv; assay type: ADME, organism-based, Canis lupus familiaris; design: dose 1 mg/kg, route intravenous; conditions: in vivo
How it was run: as §3

[15] = AUC in Beagle dog at 1 mg/kg, iv; assay type: ADME, organism-based, Canis lupus familiaris; design: dose 1 mg/kg, route intravenous; conditions: plasma
How it was run: as §2

[16] = Cmax in cynomolgus monkey at 1 mg/kg, po; assay type: ADME, organism-based, Macaca fascicularis; design: dose 1 mg/kg, route oral; conditions: in vivo
How it was run: as §3

[17] = AUC in Sprague-Dawley rat at 3 mg/kg, iv; assay type: ADME, organism-based; design: dose 3 mg/kg, route intravenous; conditions: plasma
How it was run: as §2

[18] = Half life in cynomolgus monkey at 1 mg/kg, po; assay type: ADME, organism-based, Macaca fascicularis; design: dose 1 mg/kg, route oral; conditions: in vivo
How it was run: as §3

**Q.** Which IC50 (Plasma) does the source give for `CC#CCC(C)[C@H](O)/C=C/[C@@H]1[C@H]2C/C(=C/CCCC(=O)O)C[C@H]2C[C@H]1O` (stereo partly drawn) [ILOPROST] here?
**A.** 5 nM

**Q.** Which IC50 (Plasma) does the source give for `CC(C)N(CCCCOCC(=O)NS(C)(=O)=O)c1cnc(-c2ccccc2)c(-c2ccccc2)n1` [SELEXIPAG] here?
**A.** 6400 nM

**Q.** Which Cmax [1] does the source give for `CC(C)N(CCCCOCC(=O)O)c1cnc(-c2ccccc2)c(-c2ccccc2)n1` here?
**A.** 1900 ng/mL

**Q.** And the half-life [2]?
**A.** 3.6 h

**Q.** What about the bioavailability [3] of the same molecule?
**A.** 102%

**Q.** What about the half-life [4] of the same molecule?
**A.** 4.9 h

**Q.** What about the AUC [5] of the same molecule?
**A.** 650 ng·h/mL

**Q.** What about the AUC [6] of the same molecule?
**A.** 176000 ng·h/mL

**Q.** What about the Tmax [7] of the same molecule?
**A.** 0.8 h

**Q.** What about the Cmax [8] of the same molecule?
**A.** 14900 ng/mL

**Q.** And the half-life [9]?
**A.** 6.2 h

**Q.** And the AUC [10]?
**A.** 17700 ng·h/mL

**Q.** And the Tmax [11]?
**A.** 0.8 h

**Q.** And the Tmax [12]?
**A.** 2.3 h

**Q.** What about the bioavailability [13] of the same molecule?
**A.** 80%

**Q.** What about the IC50 (Plasma) of the same molecule?
**A.** 200 nM

**Q.** What about the half-life [14] of the same molecule?
**A.** 5.9 h

**Q.** What about the AUC [15] of the same molecule?
**A.** 72500 ng·h/mL

**Q.** And the Cmax [16]?
**A.** 110 ng/mL

**Q.** And the AUC [17]?
**A.** 5200 ng·h/mL

**Q.** What about the half-life [18] of the same molecule?
**A.** 5.6 h

**Q.** With `CC#CCC(C)[C@H](O)/C=C/[C@@H]1[C@H]2c3cccc(CCCC(=O)O)c3O[C@H]2C[C@H]1O` (stereo partly drawn) [BERAPROST SODIUM] as the molecule, how does the IC50 (Plasma) read?
**A.** 17 nM

**Q.** For `CN(CCc1cccc(OCC(=O)O)c1)c1cnc(-c2ccccc2)c(-c2ccccc2)n1`, which IC50 (Plasma) is on record?
**A.** 2000 nM
